# Activity calls are given as the source filed them.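 Rule for the calls, unless noted: active = growth inhibition above 25% in both replicates, a cutoff set 3 SD above the mean; inconclusive = above 25% in only one replicate; inactive = the rest.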
# Test: S. cerevisiae growth inhibition in permissive medium (OD615), pilot counter-assay for S. cerevisiae lifespan shortening project, permissive growth control (AID 705)
# Settings: OD615, 24 h, at 10 µM, stronger effect = higher value
# In short: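 System: S. cerevisiae with engineered DeaD lifespan system / Measured by: absorbance (optical density) at 615 nm / Read-out: reduction in yeast growth (OD615) / Times: 4 h cell pre-growth, 24 h exposure at 30 °C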
row,SMILES,growth inhibition
1,O=C(C1CC1)N1CCCN(C(=O)C2CC2)CC1,2.42% (inactive)
2,CN(CCCNC(=O)Cn1cc2c(n1)CCCC2)C1CCCCC1,-2.1% (inactive)
3,Cc1cc(C(F)(F)F)nc(NCc2ccc(F)cc2)n1,-1.39% (inactive)
4,O=C(c1coc2ccccc2c1=O)N1CCN(c2cccc(C(F)(F)F)c2)CC1,-20% (inactive)
5,CCc1ccc(-c2nc(C(N)=O)c3[nH]c(=O)n(-c4ccccc4OC)c3n2)cc1,-5.67% (inactive)
6,C=C(C)Cn1c(C2CC(=O)N(c3ccccc3F)C2)nc2ccccc21 (stereo not given),-9.62% (inactive)
7,CC(CC1C(C#N)=C(N)OC2=C1C(=O)CCC2)c1ccccc1 (stereo not given),-23.1% (inactive)
8,CCc1ncc(C(=O)c2ccc(OC)cc2)n1C,1.37% (inactive)
9,CC(=O)Nc1nc(CC(=O)c2ccccc2)cs1,-2.4% (inactive)
10,COc1ccc(-c2[nH]ncc2-c2cnc(C)s2)c(O)c1,-13.3% (inactive)
11,CCCC(=O)Nc1nc2ccc(OCC)cc2s1,-2.23% (inactive)
12,O=C(Nc1ccccc1)N1CCN2C(=O)c3ccccc3C12c1ccccc1 (stereo not given),-7.51% (inactive)
13,COc1ccc(N2C(=O)C3CCCN3C2c2ccc(Cl)cc2)cc1 (stereo not given),-6.21% (inactive)
14,CN(c1ccccc1)S(=O)(=O)c1cccc(C(=O)N2CCN(c3ccccn3)CC2)c1,2.2% (inactive)
15,CCOc1ccc(NC2c3ccccc3C(=O)N2c2ccc(Cl)cn2)cc1 (stereo not given),-14% (inactive)
16,COc1ccc(Nc2nnc(Cc3ccc(Cl)cc3)c(=O)[nH]2)c(OC)c1,-11.1% (inactive)
17,Cn1c(Cn2c(=O)sc3ccccc32)nnc1SCC(=O)Nc1ccc2c(c1)OCO2,-1.55% (inactive)
18,COc1cc(OC)cc(C(=O)NCCn2ccc3ccccc32)c1,-5.04% (inactive)
19,NC(=O)C1CCN(C(=O)c2cc3ccccn3n2)CC1,0.24% (inactive)
20,CC(Sc1ccc2nnc(-c3ccc(F)cc3)n2n1)C(=O)O (stereo not given),8.21% (inactive)

row,SMILES,growth inhibition
1,CCOC(=O)Cn1c(=O)oc2cc(S(=O)(=O)N3CCc4ccccc43)ccc21,-6.21% (inactive)
2,CCOC(=O)c1csc(NC(=O)c2ccccc2)n1,-6.33% (inactive)
3,CN(C)c1cccc(NC(=O)Cc2ccc(F)cc2)c1,-11.6% (inactive)
4,CCOC(=O)c1sc2nc3n(c(=O)c2c1C)CCCCC3,-4.76% (inactive)
5,CCOc1ccc(C2N(c3ccc(Cl)cc3)C(=O)C3CCCN32)cc1OC (stereo not given),-2.75% (inactive)
6,CC1CCCCN1S(=O)(=O)c1coc(C(N)=O)c1 (stereo not given),-12.1% (inactive)
7,Cc1ccc(NC(=O)CCNS(=O)(=O)c2cccc3nonc23)cc1,-4.17% (inactive)
8,CCOC1=NC(C(=O)O)c2ccccc2/C(=C(/C)Cl)N1 (stereo not given),-4.61% (inactive)
9,COc1cc(C2N(c3ccccc3)CCN2c2ccccc2)ccc1OC(C)=O,-18.8% (inactive)
10,COc1cc(S(=O)(=O)NCc2ccc3c(c2)OCO3)ccc1Cl,-10.5% (inactive)
11,CCOC(=O)c1cc(-c2ccc(F)cc2)n(CC(=O)Nc2nccs2)c1C,-11.3% (inactive)
12,O=C(C1CCN(S(=O)(=O)c2cccc3cccnc23)CC1)N1CCN(Cc2ccccc2)CC1,8.83% (inactive)
13,COc1ccc(Cl)cc1N(CC(=O)N1CCC(C)CC1)S(C)(=O)=O,5.7% (inactive)
14,CCOC(=O)c1ccc2c(c1)NC(=O)C(N1CCN(c3ccc(OC)cc3)CC1)S2 (stereo not given),0.455% (inactive)
15,CS(=O)(=O)NCCCc1ccccc1,-3.13% (inactive)
16,COc1ccc(C2C(C(=O)NCCN(C)C)c3cc(OC)c(OC)cc3C(=O)N2C)cc1OC (stereo not given),-3.47% (inactive)
17,O=C(Nc1nccs1)c1cccc(S(=O)(=O)N2CCOCC2)c1,-19.2% (inactive)
18,CC(C)C(C(=O)NC(C)(C)C)N1C(=O)c2ccccc2C1=O (stereo not given),-7.04% (inactive)
19,CCOc1ccc(Br)cc1/C=N/O,-17.4% (inactive)
20,Cc1ccc(-n2c(SCC(=O)Nc3nccs3)nc3c(c2=O)SCC3)cc1,-10.3% (inactive)

# Test: S. cerevisiae growth inhibition in restrictive medium, OD615, pilot screen, restrictive growth control, yeast lifespan reduction project (AID 706;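 active = growth inhibition above a set limit, 3 SD over mean compound inhibition, in both replicates, cut at about 43% in these data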;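 note: modified DeaD lifespan yeast strain shifted to restrictive glucose medium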)
# Settings: OD615, 48 h, at 10 µM, stronger effect = higher value
# In short: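 System: Engineered S. cerevisiae DeaD strain | Buffer or medium: Glucose-based CSMM-D restrictive medium | Schedule: 4 h pre-incubation, 48 h exposure at 30 °C | Technique: Optical density at 615 nm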
row,SMILES,growth inhibition
1,O=C(C1CC1)N1CCCN(C(=O)C2CC2)CC1,-1.38% (inactive)
2,CN(CCCNC(=O)Cn1cc2c(n1)CCCC2)C1CCCCC1,-0.155% (inactive)
3,Cc1cc(C(F)(F)F)nc(NCc2ccc(F)cc2)n1,-13% (inactive)
4,O=C(c1coc2ccccc2c1=O)N1CCN(c2cccc(C(F)(F)F)c2)CC1,-32.1% (inactive)
5,CCc1ccc(-c2nc(C(N)=O)c3[nH]c(=O)n(-c4ccccc4OC)c3n2)cc1,-2.13% (inactive)
6,C=C(C)Cn1c(C2CC(=O)N(c3ccccc3F)C2)nc2ccccc21 (stereo not given),-5.32% (inactive)
7,CC(CC1C(C#N)=C(N)OC2=C1C(=O)CCC2)c1ccccc1 (stereo not given),-13.3% (inactive)
8,CCc1ncc(C(=O)c2ccc(OC)cc2)n1C,-0.315% (inactive)
9,CC(=O)Nc1nc(CC(=O)c2ccccc2)cs1,-4.14% (inactive)
10,COc1ccc(-c2[nH]ncc2-c2cnc(C)s2)c(O)c1,-13% (inactive)
11,CCCC(=O)Nc1nc2ccc(OCC)cc2s1,-0.195% (inactive)
12,O=C(Nc1ccccc1)N1CCN2C(=O)c3ccccc3C12c1ccccc1 (stereo not given),-1.31% (inactive)
13,COc1ccc(N2C(=O)C3CCCN3C2c2ccc(Cl)cc2)cc1 (stereo not given),-6.83% (inactive)
14,CN(c1ccccc1)S(=O)(=O)c1cccc(C(=O)N2CCN(c3ccccn3)CC2)c1,4.43% (inactive)
15,CCOc1ccc(NC2c3ccccc3C(=O)N2c2ccc(Cl)cn2)cc1 (stereo not given),-15.6% (inactive)
16,COc1ccc(Nc2nnc(Cc3ccc(Cl)cc3)c(=O)[nH]2)c(OC)c1,-13% (inactive)
17,Cn1c(Cn2c(=O)sc3ccccc32)nnc1SCC(=O)Nc1ccc2c(c1)OCO2,7.6% (inactive)
18,COc1cc(OC)cc(C(=O)NCCn2ccc3ccccc32)c1,0.31% (inactive)
19,NC(=O)C1CCN(C(=O)c2cc3ccccn3n2)CC1,-0.18% (inactive)
20,CC(Sc1ccc2nnc(-c3ccc(F)cc3)n2n1)C(=O)O (stereo not given),52.5% (active)

row,SMILES,growth inhibition
1,CCOC(=O)Cn1c(=O)oc2cc(S(=O)(=O)N3CCc4ccccc43)ccc21,1.04% (inactive)
2,CCOC(=O)c1csc(NC(=O)c2ccccc2)n1,0.485% (inactive)
3,CN(C)c1cccc(NC(=O)Cc2ccc(F)cc2)c1,-21.4% (inactive)
4,CCOC(=O)c1sc2nc3n(c(=O)c2c1C)CCCCC3,5.75% (inactive)
5,CCOc1ccc(C2N(c3ccc(Cl)cc3)C(=O)C3CCCN32)cc1OC (stereo not given),-6.81% (inactive)
6,CC1CCCCN1S(=O)(=O)c1coc(C(N)=O)c1 (stereo not given),-13.6% (inactive)
7,Cc1ccc(NC(=O)CCNS(=O)(=O)c2cccc3nonc23)cc1,-8.23% (inactive)
8,CCOC1=NC(C(=O)O)c2ccccc2/C(=C(/C)Cl)N1 (stereo not given),-27.8% (inactive)
9,COc1cc(C2N(c3ccccc3)CCN2c2ccccc2)ccc1OC(C)=O,-13.6% (inactive)
10,COc1cc(S(=O)(=O)NCc2ccc3c(c2)OCO3)ccc1Cl,-15.1% (inactive)
11,CCOC(=O)c1cc(-c2ccc(F)cc2)n(CC(=O)Nc2nccs2)c1C,1.7% (inactive)
12,O=C(C1CCN(S(=O)(=O)c2cccc3cccnc23)CC1)N1CCN(Cc2ccccc2)CC1,5.8% (inactive)
13,COc1ccc(Cl)cc1N(CC(=O)N1CCC(C)CC1)S(C)(=O)=O,0.85% (inactive)
14,CCOC(=O)c1ccc2c(c1)NC(=O)C(N1CCN(c3ccc(OC)cc3)CC1)S2 (stereo not given),-5.2% (inactive)
15,CS(=O)(=O)NCCCc1ccccc1,9.6% (inactive)
16,COc1ccc(C2C(C(=O)NCCN(C)C)c3cc(OC)c(OC)cc3C(=O)N2C)cc1OC (stereo not given),-1.52% (inactive)
17,O=C(Nc1nccs1)c1cccc(S(=O)(=O)N2CCOCC2)c1,-11.8% (inactive)
18,CC(C)C(C(=O)NC(C)(C)C)N1C(=O)c2ccccc2C1=O (stereo not given),0.73% (inactive)
19,CCOc1ccc(Br)cc1/C=N/O,-29.9% (inactive)
20,Cc1ccc(-n2c(SCC(=O)Nc3nccs3)nc3c(c2=O)SCC3)cc1,-5.16% (inactive)
